APOBEC3A inh – APOBEC3A ssDNA deaminase inhibitors, primary screen, selectivity assay for APOBEC3G inhibitor project, biochemical, FAM/TAMRA oligo cleavage fluorescence | recombinant A3A, FAM/TAMRA ssDNA deamination fluorescence | inhibition, % at 20 µM | DNA dC->dU-editing enzyme APOBEC-3A (Homo sapiens), P31941 | 330,000 tested, 0.41% active;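 active = at least 40% inhibition at 20 µM here, with at most 30% in a related deaminase screen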;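 also: plate controls were A3A with DMSO for no effect and wells lacking A3A enzyme for full effect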
C2C12 statin – suppressors of statin myotoxicity in C2C12 myotubes, primary screen, cell-based, single point, plate reader; C2C12 myotubes + simvastatin, ATP luminescence, 48 h; scaled: DMSO 0, geranylgeraniol control 100; rescue of ATP level, % at 7.49 µM; AID 602340, 2012; 330,000 tested, 0.78% active;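 active = mean ATP rescue above about 67%, or every replicate alone reaching that limit, limit read from the data, passing the limit was not always enough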;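 also: myotubes were challenged with 10 µM simvastatin during compound exposure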
ASAP1 inh – inhibitors of human ASAP1 ArfGAP activity, primary screen, biochemical, fluorescence polarization; ASAP1-stimulated ARF1 GTP hydrolysis, GDP FP detection; inhibition, % at 16.5 µM; 360,000 tested, 0.19% active; in the data active = inhibition above about 25%;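 also: 0% = vehicle with enzyme and substrate and 100% = no enzyme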
Target sequence (Q9ULH1 325-724 limits assumed): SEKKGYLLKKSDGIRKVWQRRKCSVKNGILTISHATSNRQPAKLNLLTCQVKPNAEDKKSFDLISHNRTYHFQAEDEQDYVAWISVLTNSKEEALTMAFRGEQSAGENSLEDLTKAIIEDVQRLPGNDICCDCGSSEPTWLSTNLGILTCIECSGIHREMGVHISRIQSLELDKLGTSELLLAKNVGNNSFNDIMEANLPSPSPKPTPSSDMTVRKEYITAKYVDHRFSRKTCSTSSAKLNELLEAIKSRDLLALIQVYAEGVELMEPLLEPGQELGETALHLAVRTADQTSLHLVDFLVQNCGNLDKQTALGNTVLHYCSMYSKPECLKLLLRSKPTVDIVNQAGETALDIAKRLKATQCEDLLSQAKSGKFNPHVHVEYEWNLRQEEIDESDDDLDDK
Mot1-301 SUMO – yeast Mot1-301 growth rescue at high temperature, primary screen, SUMOylation pathway inhibitor project, S. cerevisiae, ATP luminescence, 38.5C; growth rescue, % at 18.8 µM; S. cerevisiae Mot1-301 growth rescue; percent above DMSO median, 100 means doubled; AID 2716, 2010; 320,000 tested, 1% active;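 active = every valid replicate shows activation above 250% relative to neutral control wells; inactive = the rest, any valid replicate at or below 250%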;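 also: OY570 slx delta 5 strain wells were the positive control but not used for scaling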
APOBEC3G inh – APOBEC3G DNA deaminase inhibitors, primary screen, biochemical, fluorescence, single-stranded DNA substrate, uHTS. inhibition, % at 20 µM. AID 493012, 2011. recombinant A3G, ssDNA deamination FAM/TAMRA fluorescence. 330,000 tested, 0.28% active. DNA dC->dU-editing enzyme APOBEC-3G (Homo sapiens), Q9HC16;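 active = inhibition of at least 40% at 20 µM, with no more than 30% in the related APOBEC3A deaminase screen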;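 also: plate controls were DMSO wells with A3G for no effect and wells lacking A3G enzyme for full effect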
ARFGAP1 inh – inhibitors of rat ARFGAP1 GAP activity, primary screen, biochemical, fluorescence polarization, GDP tracer; Arfgap1-stimulated ARF1 GTP hydrolysis, GDP FP detection; inhibition, % at 16.5 µM; 360,000 tested, 0.26% active; AID 651572, 2012;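 active = inhibition above a per-plate limit, mean inhibition of low control wells plus 3 SD, cut at about 25% in these data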;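 also: 0% = DMSO wells with enzyme and 100% = wells lacking Arfgap1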
Target sequence (Q62848 1-136 limits assumed): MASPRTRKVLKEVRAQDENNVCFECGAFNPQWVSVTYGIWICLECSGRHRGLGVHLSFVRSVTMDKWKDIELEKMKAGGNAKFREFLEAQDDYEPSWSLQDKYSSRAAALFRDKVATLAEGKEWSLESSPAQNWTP
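Assay system: Rat Arfgap1 GAP domain (His6, aa 1-136), purified enzyme | Buffer or medium: HEPES 25 mM pH 7.5, NaCl 150 mM, MgCl2, DTT | Schedule: GTP hydrolysis reaction 2 h at 25 °C | Signal: FP of antibody-bound GDP Alexa 633 tracer, ex 620/em 688 nm | Measure: Percent inhibition of Arfgap1-stimulated GTP hydrolysis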
ASAP1 inh confirm – ASAP1 GAP activity inhibitors, confirmation, biochemical, fluorescence polarization, human, triplicate. shares compounds with ASAP1 inh. ASAP1-stimulated Arf1 GTPase, GDP fluorescence polarization. inhibition, % at 16.5 µM. 620 tested, 37% active. AID 624431, 2012;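 active = mean inhibition over triplicates exceeds the hit threshold derived for the earlier primary screening run, cut at about 25% in these data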
* marks the source's active call; other numbers are inactive results; nt = no result given. Hits are enriched below; roughly 2.1% of the tested compounds scored in any of these assays.

SMILES	APOBEC3A inh	C2C12 statin	ASAP1 inh	Mot1-301 SUMO	APOBEC3G inh	ARFGAP1 inh	ASAP1 inh confirm
N#C/C(=C\c1ccc(OCc2ccc(Br)cc2)cc1)C(=O)Nc1cccc(C(=O)O)c1	nt	nt	3	7	nt	7	nt
OC[C@@H]1CN(Cc2ccc(-c3ccccc3)cc2)C[C@H](n2cnc3c(Nc4ccccc4)ncnc32)O1	nt	4	26*	nt	nt	11	12
O=C(Nc1ccc2c(c1)[C@H]1C[C@H](CC(=O)N3CCc4ccccc4C3)O[C@H](CO)[C@H]1O2)NC1CCCC1	nt	2	nt	nt	nt	nt	nt
CCOC(=O)c1[nH]c(C)c(C(=O)Nc2ccc(C)c(C)c2)c1C	-4	6	26*	-12	-8	-10	2
CC(C)c1ccc([C@@H]2O[C@H](CCc3ccccc3)Cc3[nH][nH]c(=O)c32)cc1	nt	nt	28*	nt	nt	9	7
O=C([C@@H]1[C@@H](CO)[C@@H]2Cn3c(cccc3=O)[C@H]1N2)N1CCc2ccccc2C1	nt	0	nt	nt	nt	nt	nt
CCCS(=O)(=O)c1c(S(=O)(=O)CCC)c2cnccn2c1C(=O)c1ccc(Cl)cc1	-2	nt	27*	12	6	-5	7
COc1ccc(-n2nc(C(=O)NCC(=O)Nc3ccccn3)c3ccccc3c2=O)cc1Cl	12	-2	51*	nt	0	12	61*
N#Cc1c(-c2cccc(Br)c2)cc(-c2cccnc2)nc1N	3	nt	28*	-8	-4	-1	24
CCCNC(=O)[C@@H]1[C@@H](CO)[C@@H]2Cn3c(ccc(/C=C/c4ccccc4)c3=O)[C@H]1N2C(=O)c1cccnc1	nt	1	nt	nt	nt	nt	nt
Cc1cc(C)cc(NC(=S)N(Cc2cccc(Br)c2)CC2CCC(C(=O)O)CC2)c1 (centres undefined)	-6	5	-4	nt	-1	5	nt
CCNC(=O)c1ccc(CSc2nc3ccccc3s2)cc1	-5	nt	27*	87	-6	12	8
C[C@H](CO)N1C[C@H](C)[C@H](CN(C)Cc2ccccc2)Oc2c(NS(C)(=O)=O)cccc2C1=O	nt	36	nt	nt	nt	nt	nt
CCNC(=O)C[C@H]1CC[C@H]2[C@H](COc3ccc(NC(=O)Nc4cccc(F)c4)cc3C(=O)N2C)O1	nt	7	nt	nt	nt	nt	nt
COc1cc(/C=C/c2nc(-c3ccccc3O)n[nH]2)cc(OC)c1OC	-1	nt	25*	11	-6	24	31*
CN(C(=O)CSc1nncn1C)C1CCCN(Cc2ccccc2F)C1 (centres undefined)	nt	nt	31*	4	nt	15	1
O=C(Cc1ccccc1)NCc1cccnc1	4	-1	12	2	-5	0	nt
O=[N+]([O-])c1ccc(OCCOc2ccccc2/C=N/n2cnnc2)cc1	0	6	37*	-5	1	-2	46*
CN(C)c1ccc(-c2[nH][nH]c(=O)c2NC(=O)c2ccc3ccccc3n2)cc1	nt	-1	36*	nt	nt	-7	0
COc1cc2ccccc2cc1C(=O)N/N=C/c1ccc2c(c1)OCO2	7	-70	6	34	-2	13	nt
Cc1cccc(Nc2nc(-c3ccncc3)cs2)c1	-2	nt	0	14	-9	3	nt
O=C(COC(=O)C1CC(=O)N(Cc2ccco2)C1)c1ccc(OC(=O)c2ccco2)cc1 (centres undefined)	26	5	28*	9	4	-2	4
O=C(O)CC1(CC(=O)Nc2cc(F)ccc2Cl)CCCCC1	1	2	25*	6	1	15	3
O=C(C[C@@H]1C=C[C@@H](NC(=O)c2ccccc2)[C@@H](CO)O1)NCCc1ccncc1	nt	15	nt	nt	nt	nt	nt
CCn1cc(/C=C/c2cc[n+](C)cc2)c2ccccc21	nt	-261	2	165	nt	11	nt
SMILES	APOBEC3A inh	C2C12 statin	ASAP1 inh	Mot1-301 SUMO	APOBEC3G inh	ARFGAP1 inh	ASAP1 inh confirm
COc1ccc(NC(=O)c2ccc(-c3ccccc3C(F)(F)F)o2)cc1	4	5	26*	7	0	11	11
CCOC(=O)C1=C(C)OC2(O)c3ccccc3C(=O)C12O (centres undefined)	-4	12	47*	10	-14	17	17
Cc1c(C(=O)Oc2ccc(-c3cnc4ccccc4n3)cc2)cccc1[N+](=O)[O-]	2	-1	25*	1	5	-2	13
O=C(NCc1ccccn1)[C@@H]1[C@@H](CO)[C@@H]2Cn3c(cccc3=O)[C@@H]2N1CCc1ccccc1	nt	-4	nt	nt	nt	nt	nt
COc1cccc(NC(=O)CN(C)C(=O)C2CC(=O)N(CCc3ccc(OC)c(OC)c3)C2)c1 (centres undefined)	nt	0	-19	nt	nt	-10	nt
COCC(=O)N(C)C[C@@H]1Oc2cc(C#CCC3CCCC3)ccc2S(=O)(=O)N([C@@H](C)CO)C[C@@H]1C	nt	-7	nt	nt	nt	nt	nt
CC1=CC2=NC(=O)/C(=C\c3ccc(-c4ccc(Cl)cc4)o3)C(=N)N2O1	nt	nt	30*	nt	nt	4	87*
CCOc1ccc2[nH]c(C(=O)N/N=C/c3ccccc3OC)cc2c1	1	-19	30*	-6	-2	10	28*
CCCCOC(=O)c1sc2nc(N3CCOCC3)c3c(c2c1N)CC(C)(C)OC3	1	nt	-8	96	-6	-6	nt
CCC(=O)Nc1ccc2c(c1)C(=O)N(C)C[C@H](OC)[C@H](C)CN(Cc1ccncc1)[C@H](C)CO2	nt	2	nt	nt	nt	nt	nt
NS(=O)(=O)c1ccc(NC(=O)CN2CCN(S(=O)(=O)/C=C/c3ccccc3)CC2)cc1	17	0	30*	9	19	9	4
N#Cc1ccc(-c2ccc3c(c2)[C@H]2[C@H](CCN2Cc2ccc4c(c2)OCO4)[C@H](CO)N3)cc1	nt	-10	nt	nt	nt	nt	nt
CC1CC(C)CN(C(=O)c2cccc(N3C(=O)c4ccccc4C3=O)c2)C1 (centres undefined)	-1	1	25*	3	-5	-6	8
